IC50 data for 15 compounds are collected here from ChEMBL document CHEMBL4000161, “Rearranged 6/6/5/6-Fused Triterpenoid Acids from the Stems of Kadsura coccinea” (J Nat Prod, 2016).

pIC50: −log10 of the molar value.

Common to all, as to assay type: functional, cell-based
One assay relates to A549. Briefly: Cytotoxicity against human A549 cells assessed as decrease in cell viability after 48 hrs by MTS assay. To be noted: A549, 48 h. The method in brief: (§1)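 Cells kept in RPMI-1640 or DMEM with 10% FBS, 37 °C, 5% CO2. Seeded at 1 × 10^5 cells/mL; adherent lines left 12 h to attach, suspension cells (HL-60) seeded just before dosing. Triplicate wells at various concentrations for 48 h; MTS then 4 h at 37 °C; lysis in 20% SDS/50% DMF; OD 490 nm. IC50 by Reed and Muench method.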
In general terms: Tetrazolium assays rely on reduction of a dye to a coloured formazan, in cell work by metabolically active cells.

In the next assay the test system is HL-60. Nature of the assay: Cytotoxicity against human HL60 cells assessed as decrease in cell viability after 48 hrs by MTS assay. The settings on record: HL-60, 48 h. The essentials: as §1
A further assay relates to MCF7. Nature of the assay: Cytotoxicity against human MCF7 cells assessed as decrease in cell viability after 48 hrs by MTS assay. The settings on record: MCF7, 48 h. The essentials:
as §1

The subject of another assay is HeLa. Briefly: Cytotoxicity against human HeLa cells assessed as decrease in cell viability after 48 hrs by MTS assay. The method in brief:
as §1

The test system of the next assay is SW480. Briefly: Cytotoxicity against human SW480 cells assessed as decrease in cell viability after 48 hrs by MTS assay. The settings on record: SW480, 48 h. The essentials: as §1
In the next assay the test system is SMMC-7721. Briefly: Cytotoxicity against human SMMC7721 cells assessed as decrease in cell viability after 48 hrs by MTS assay. The settings on record: SMMC-7721, 48 h. The method in brief: as §1

For the compound `C=C1[C@@H]([C@H](C)C[C@@H]2C=C(C)C(=O)O2)CC[C@@]2(C)C3=CC[C@H]4C(C)(C)[C@H](O)CC[C@]4(C)[C@@H]3C[C@@H]12`, the pIC50 with A549 is less than 4.40; with HL-60 it was 5.13; with MCF7, 4.87; in the assay with HeLa, 4.73; with SW480 it was 4.59; with SMMC-7721, less than 4.40.

Consider `C=C1[C@@H]([C@H](C)C[C@@H](O)/C=C(\C)C(=O)O)CC[C@@]2(C)C3=CC[C@H]4C(C)(C)[C@H](OC(C)=O)CC[C@]4(C)[C@@H]3C[C@@H]12`, for which the pIC50 in the assay on A549, with HL-60, with MCF7, in the assay with HeLa, in the assay on SW480 and in the assay with SMMC-7721 was less than 5.00 in each case.

With `C=C1[C@@H]([C@H](C)CC/C=C(/C)C(=O)O)CC[C@@]2(C)C3=CC[C@H]4C(C)(C)C(=O)CC[C@]4(C)[C@@H]3C[C@@H]12`, the pIC50 in the assay with A549, in the assay with HL-60, in the assay on MCF7, in the assay with HeLa, in the assay on SW480 and in the assay with SMMC-7721 was less than 5.00 throughout.

With `C/C(=C/CC[C@@H](C)C1=C(CO)[C@@H]2C[C@@H]3C(=CC[C@H]4C(C)(C)C(=O)CC[C@]34C)[C@]2(C)CC1)C(=O)O`, the pIC50 in the assay on A549, in the assay with HL-60, in the assay on MCF7, with HeLa, with SW480 and with SMMC-7721 was less than 5.00 in each case.

With `CC(=O)O[C@@H]1CC[C@]2(C)[C@@H]3C[C@H]4[C@@](C)(O)[C@@H]([C@H](C)CC/C=C(/C)C(=O)O)CC[C@@]4(C)C3=CC[C@H]2C1(C)C`, the pIC50 in the assay on A549, with HL-60, in the assay on MCF7, with HeLa, in the assay on SW480 and in the assay with SMMC-7721 was less than 5.00 in each case.

With `CC(=O)O[C@@H]1CC[C@]2(C)[C@@H]3C[C@H]4C(CO)=C([C@H](C)CC/C=C(/C)C(=O)O)CC[C@@]4(C)C3=CC[C@H]2C1(C)C`, the pIC50 in the assay on A549, in the assay with HL-60, in the assay with MCF7, in the assay with HeLa, in the assay on SW480 and in the assay on SMMC-7721 was less than 5.00 in each case.

Take `C=C1[C@@H]([C@H](C)CC/C=C(/C)C(=O)O)CC[C@@]2(C)C3=CC[C@H]4C(C)(C)[C@@H](O)CC[C@]4(C)[C@@H]3C[C@@H]12`: the pIC50 in the assay with A549, in the assay with HL-60, in the assay with MCF7, in the assay with HeLa, in the assay on SW480 and in the assay on SMMC-7721 was less than 5.00 throughout.

Consider `C=C1[C@@H]([C@H](C)CC(=O)/C=C(\C)C(=O)O)CC[C@@]2(C)C3=CC[C@H]4C(C)(C)[C@H](OC(C)=O)CC[C@]4(C)[C@@H]3C[C@@H]12`, for which the pIC50 is 4.89 with A549; 5.51 in the assay on HL-60; 5.34 in the assay on MCF7; 5.11 in the assay with HeLa; 5.22 in the assay with SW480; 4.94 with SMMC-7721.

In the case of `C=C1[C@@H]([C@H](C)C[C@H]2C=C(C)C(=O)O2)CC[C@@]2(C)C3=CC[C@H]4C(C)(C)[C@H](O)CC[C@]4(C)[C@@H]3C[C@@H]12`, the pIC50 in the assay with A549 was 4.57; in the assay with HL-60 it was 4.98; in the assay with MCF7 it was 4.81; in the assay on HeLa it was 4.91; in the assay on SW480 it was 4.70; in the assay with SMMC-7721, 4.60.

With `CC(=O)O[C@@H]1CC[C@]2(C)[C@@H]3C[C@H]4C(C=O)=C([C@H](C)CC/C=C(/C)C(=O)O)CC[C@@]4(C)C3=CC[C@H]2C1(C)C`, the pIC50 in the assay on A549, with HL-60, in the assay on MCF7, with HeLa, with SW480 and with SMMC-7721 was less than 5.00 in each case.

For the compound `C=C1[C@@H]([C@H](C)CC/C=C(/C)C(=O)O)CC[C@@]2(C)C3=CC[C@H]4C(C)(C)[C@H](O)CC[C@]4(C)[C@@H]3C[C@@H]12`, the pIC50 in the assay on A549, with HL-60, with MCF7, in the assay on HeLa, in the assay with SW480 and in the assay with SMMC-7721 was less than 5.00 throughout.

Turning to `C=C1[C@@H]([C@H](C)CC/C=C(/C)C(=O)O)CC[C@@]2(C)C3=CC(=O)[C@H]4C(C)(C)[C@H](OC(C)=O)CC[C@]4(C)[C@@H]3C[C@@H]12`, the pIC50 in the assay on A549, in the assay with HL-60, in the assay with MCF7, in the assay with HeLa, in the assay on SW480 and with SMMC-7721 was less than 5.00 each time.

For `CC(=O)O[C@@H]1CC[C@]2(C)[C@@H]3CC4=C(CO)[C@@H]([C@H](C)CC/C=C(/C)C(=O)O)CC[C@@]4(C)C3=CC[C@H]2C1(C)C`, the pIC50 with A549, with HL-60, in the assay on MCF7, in the assay with HeLa, in the assay on SW480 and in the assay on SMMC-7721 was less than 5.00 in each case.

As to `C=C1[C@@H]([C@H](C)CC/C=C(/C)C(=O)O)CC[C@]2(C)[C@H]1C[C@H]1[C@@]3(C)CCC(=O)C(C)(C)[C@@H]3C[C@@H]3O[C@@]312`, the pIC50 in the assay on A549, in the assay on HL-60, in the assay with MCF7, with HeLa, with SW480 and with SMMC-7721 was less than 5.00 throughout.

Consider `CC(=O)O[C@H]1C(=O)[C@@]2(C)[C@H]([C@H](OC(=O)c3ccccc3)[C@]3(O)C[C@H](OC(=O)[C@H](O)[C@@H](NC(=O)c4ccccc4)c4ccccc4)C(C)=C1C3(C)C)[C@]1(OC(C)=O)CO[C@@H]1C[C@@H]2O` [PACLITAXEL], for which the pIC50 in the assay on A549, in the assay on HL-60, in the assay with MCF7, in the assay on HeLa, in the assay with SW480 and in the assay with SMMC-7721 was more than 8.10 in each case.

As usually defined, the pIC50 is −log10 of the IC50, conventionally taken in molar units.
